# Measured values published in ChEMBL document CHEMBL1157693, “Microwave assisted synthesis and antimicrobial activity of 2-quinoxalinone-3-hydrazone derivatives” (2010).
# Active and inactive are the calls of the source. The rule behind the calls is not given here.
# Tests used:
# Type in all cases: functional
# [1] = system: Geobacillus stearothermophilus; assay: Antibacterial activity against Bacillus stearothermophilus NCIB 8222 after 24 hrs by agar well diffusion method; as to IZ: test concentration or dose not given here
# Procedure, shortened: (§1)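 Agar well diffusion. Clinical isolates were first checked for viability, then grown in nutrient broth for 8 h at 37 °C. About 0.2 ml of broth culture was mixed into 18 ml molten diagnostic sensitivity test agar cooled to 45 °C and poured into plates. Compounds in DMSO went into bored wells, with streptomycin as reference. Plates stood 1 h for diffusion, then were incubated upright at 37 °C for 24 h. Clear inhibition zones were read in mm.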
# Bacillus cereus [2] = assay: Antibacterial activity against Bacillus cereus NCIB 6349 after 72 hrs; conditions: NCIB 6349, 72 h
# Procedure, shortened: (§2)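 MIC by the Russell and Furr method, run on selected Gram-positive and Gram-negative strains. Once the agar had set and its surface had dried, nutrient agar plates were streaked with overnight broth cultures. They were incubated at 37 °C for up to 72 h and scored for presence or absence of growth.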
# Staphylococcus aureus [3] = assay: Antibacterial activity against Staphylococcus aureus NCIB 8588 after 24 hrs by agar well diffusion method; procedure, shortened: as §1; as to IZ: test concentration or dose not given here
# Staphylococcus aureus [4] = assay: Antibacterial activity against Staphylococcus aureus NCIB 8588 after 72 hrs; conditions: NCIB 8588, 72 h; procedure, shortened: as §2
# Bacillus cereus [5] = assay: Antibacterial activity against Bacillus cereus NCIB 6349 after 24 hrs by agar well diffusion method; procedure, shortened: as §1; as to IZ: test concentration or dose not given here
# Pseudomonas fluorescens = assay: Antibacterial activity against Pseudomonas fluorescens NCIB 3756 after 24 hrs by agar well diffusion method; procedure, shortened: as §1; as to IZ: test concentration or dose not given here
# Klebsiella pneumoniae [6] = assay: Antibacterial activity against Klebsiella pneumoniae NCIB 418 after 24 hrs by agar well diffusion method; procedure, shortened: as §1; as to IZ: test concentration or dose not given here
# Bacillus subtilis [7] = assay: Antibacterial activity against Bacillus subtilis NCIB 3610 after 24 hrs by agar well diffusion method; procedure, shortened: as §1; as to IZ: test concentration or dose not given here
# Candida albicans = assay: Antifungal activity against Candida albicans after 3 days by agar well diffusion method
# Bacillus anthracis [8] = assay: Antibacterial activity against Bacillus anthracis after 72 hrs
# Escherichia coli [9] = assay: Antibacterial activity against Escherichia coli NCIB 86 after 24 hrs by agar well diffusion method; procedure, shortened: as §1; as to IZ: test concentration or dose not given here
# Bacillus subtilis [10] = assay: Antibacterial activity against Bacillus subtilis NCIB 3610 after 72 hrs; conditions: NCIB 3610, 72 h; procedure, shortened: as §2
# Escherichia coli [11] = assay: Antibacterial activity against Escherichia coli NCIB 86 after 72 hrs; conditions: NCIB 86, 72 h; procedure, shortened: as §2
# Shigella dysenteriae [12] = assay: Antibacterial activity against Shigella dysenteriae after 24 hrs by agar well diffusion method
# Klebsiella pneumoniae [13] = assay: Antibacterial activity against Klebsiella pneumoniae NCIB 418 after 72 hrs; conditions: NCIB 418, 72 h; procedure, shortened: as §2
# [14] = system: Geobacillus stearothermophilus; assay: Antibacterial activity against Bacillus stearothermophilus NCIB 8222 after 72 hrs; conditions: NCIB 8222, 72 h; procedure, shortened: as §2
# Shigella dysenteriae [15] = assay: Antibacterial activity against Shigella dysenteriae after 72 hrs
# Procedure, shortened: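 MIC by agar dilution: compound-containing nutrient agar was set and surface-dried, then streaked with overnight broth culture of the clinical isolate. Incubated at 37 °C for up to 72 h and scored for presence or absence of growth. Streptomycin was the reference.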
# Bacillus anthracis [16] = assay: Antibacterial activity against Bacillus anthracis after 24 hrs by agar well diffusion method
# Pseudomonas aeruginosa = assay: Antibacterial activity against Pseudomonas aeruginosa NCIB 950 after 24 hrs by agar well diffusion method; procedure, shortened: as §1; as to IZ: test concentration or dose not given here
Compound,inhibition zone (IZ) [1],MIC (Bacillus cereus [2]),inhibition zone (IZ) (Staphylococcus aureus [3]),MIC (Staphylococcus aureus [4]),inhibition zone (IZ) (Bacillus cereus [5]),inhibition zone (IZ) (Pseudomonas fluorescens),inhibition zone (IZ) (Klebsiella pneumoniae [6]),inhibition zone (IZ) (Bacillus subtilis [7]),inhibition zone (IZ) (Candida albicans),MIC (Bacillus anthracis [8]),inhibition zone (IZ) (Escherichia coli [9]),MIC (Bacillus subtilis [10]),MIC (Escherichia coli [11]),inhibition zone (IZ) (Shigella dysenteriae [12]),MIC (Klebsiella pneumoniae [13]),MIC [14],MIC (Shigella dysenteriae [15]),inhibition zone (IZ) (Bacillus anthracis [16]),inhibition zone (IZ) (Pseudomonas aeruginosa)
C/C(=N\Nc1nc2ccccc2[nH]c1=O)c1cc2ccccc2oc1=O,28 mm,31.3 mg/L,15 mm,31.3 mg/L,20 mm,0 mm,20 mm,32 mm,29 mm,62.5 mg/L,30 mm,7.8 mg/L,31.3 mg/L,0 mm,31.3 mg/L,31.3 mg/L,inactive,18 mm,0 mm
CCC(CC)=NNc1nc2ccccc2[nH]c1=O,25 mm,7.8 mg/L,10 mm,62.5 mg/L,28 mm,0 mm,15 mm,20 mm,18 mm,inactive,15 mm,31.3 mg/L,31.3 mg/L,0 mm,31.3 mg/L,7.8 mg/L,inactive,0 mm,0 mm
O=c1[nH]c2ccccc2nc1NN=C1c2ccccc2Cc2ccccc21,18 mm,7.8 mg/L,14 mm,15.6 mg/L,25 mm,0 mm,21 mm,12 mm,9 mm,31.3 mg/L,20 mm,31.3 mg/L,15.6 mg/L,0 mm,7.8 mg/L,15.6 mg/L,inactive,14 mm,15 mm
O=c1[nH]c2ccccc2nc1N/N=C1\CCCCC1Br (stereo not given),13 mm,7.8 mg/L,13 mm,31.3 mg/L,28 mm,0 mm,12 mm,20 mm,19 mm,15.6 mg/L,13 mm,7.8 mg/L,31.3 mg/L,15 mm,31.3 mg/L,31.3 mg/L,15.6 mg/L,19 mm,0 mm
CC(C)=NNc1nc2ccccc2[nH]c1=O,30 mm,15.6 mg/L,12 mm,62.5 mg/L,24 mm,0 mm,12 mm,30 mm,31 mm,62.5 mg/L,30 mm,7.8 mg/L,7.8 mg/L,13 mm,15.6 mg/L,7.8 mg/L,31.3 mg/L,14 mm,0 mm
NYSTATIN,inactive,–,inactive,–,inactive,inactive,inactive,inactive,–,–,inactive,–,–,inactive,–,–,–,inactive,inactive
